The structures appear in SMILES notation. Active and inactive are the calls of the source. The rule behind the calls is not given here. Residues, ends and D or L forms follow the SMILES beside them. *: point of attachment. Cbz = O=C(OCc1ccccc1)*

The target of assay [1] is Proteasome Macropain subunit (Homo sapiens) (UniProt P49721). Put plainly: Inhibition of trypsin-like activity 20S proteasome beta subunit 2 of human MCF7 cells using fluorogenic substrate Boc-LRR-AMC at 10 uM after 1 hr by fluorescence analysis relative to control. The class given is cell-based. Summed up: (§1)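 Screen at 10 µM: MCF-7 lysates (sucrose/HEPES/MgCl2/EDTA buffer, 1 mM DTT) preincubated 10 min in 225 mM Tris pH 7.8, 7.5 mM MgOAc, 7.5 mM MgCl2, 45 mM KCl, 1 mM DTT; compound 1 h at 37 °C, then substrate 1 h at 37 °C; AMC release ex 360/em 460 nm versus DMSO; MG-132 positive control.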

Another assay deals with MCF7. The assay can be described thus: Antiproliferative activity against human MCF7 cells assessed as cell viability after 48 hrs MTT assay. The settings on record: MCF7, 48 h. The class given is functional, cell-based. Summed up: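 MTT:medium (1:9) added 4 h at 37°C, formazan dissolved in DMSO, absorbance 570 nm. DMSO solvent control; triplicate; IC50 = concentration inhibiting 50% of viability.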

Assay [2] concerns the target T1, Proteasome Macropain subunit MB1 (Homo sapiens) (UniProt P28074).
T1 sequence (whole entry): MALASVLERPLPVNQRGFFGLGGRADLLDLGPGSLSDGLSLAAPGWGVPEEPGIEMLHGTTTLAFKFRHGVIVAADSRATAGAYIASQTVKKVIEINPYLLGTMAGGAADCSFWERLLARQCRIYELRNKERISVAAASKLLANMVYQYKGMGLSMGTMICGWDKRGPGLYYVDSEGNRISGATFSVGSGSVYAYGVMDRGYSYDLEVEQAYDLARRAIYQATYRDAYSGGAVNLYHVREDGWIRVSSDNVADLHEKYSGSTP
Put plainly: Inhibition of chymotrypsin-like activity 20S proteasome beta subunit 5 of human MCF7 cells using fluorogenic substrate Suc-LLVY-AMC at 10 uM after 1 hr by fluorescence analysis relative to control. The class given is cell-based. The method in brief: as §1

Assay [3] concerns the target T2, Proteasome component C5 (Homo sapiens) (UniProt P20618).
T2 sequence (whole entry): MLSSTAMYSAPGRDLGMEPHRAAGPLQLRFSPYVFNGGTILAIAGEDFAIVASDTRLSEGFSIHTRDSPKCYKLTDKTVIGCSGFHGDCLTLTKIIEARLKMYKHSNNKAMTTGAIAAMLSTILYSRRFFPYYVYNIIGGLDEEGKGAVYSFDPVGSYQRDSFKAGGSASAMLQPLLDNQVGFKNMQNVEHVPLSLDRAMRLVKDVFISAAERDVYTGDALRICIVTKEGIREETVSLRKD
Put plainly: Inhibition of caspase-like activity 20S proteasome beta subunit 1 of human MCF7 cells using fluorogenic substrate Z-LLE-AMC at 10 uM after 1 hr by fluorescence analysis relative to control. The class given is cell-based. The method in brief:
as §1

Proteasome Macropain subunit (Homo sapiens), sequence (P49721 whole entry): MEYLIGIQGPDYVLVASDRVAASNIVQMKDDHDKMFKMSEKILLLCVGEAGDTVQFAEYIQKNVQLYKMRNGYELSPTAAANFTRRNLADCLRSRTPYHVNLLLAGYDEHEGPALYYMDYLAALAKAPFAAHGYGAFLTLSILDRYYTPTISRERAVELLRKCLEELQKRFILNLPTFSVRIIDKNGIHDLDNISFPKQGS

As to `Cc1cc(NC(=O)c2ccc(NC3=C(Cl)C(=O)c4ccccc4C3=O)cc2)no1`, the inhibition in assay [1] stood at 6.55%; in assay [2], 18.9%; in assay [3], 8.36%. The IC50 in the assay on MCF7 was determined as 10.2 µM.

As to `CCc1ccccc1NS(=O)(=O)c1ccc(NC2=C(Cl)C(=O)c3ccccc3C2=O)cc1`, the inhibition in assay [1] came to 21.1%; in assay [2], 17.4%; in assay [3] it was 13.9%. The half-maximal inhibitory concentration (IC50) in the assay with MCF7 worked out at 2.43 µM.

With `Cc1ccc(NC(=O)c2ccc(NC3=C(Cl)C(=O)c4ccccc4C3=O)cc2)nc1`, in assay [1], the inhibition entry is “inactive”. Further, in the assay with MCF7, the IC50 was 4.16 µM. The inhibition in assay [2] is 22%; in assay [3], 7.42%.

On to `O=C(Nc1ccc(Cl)cc1)c1ccc(NC2=C(Cl)C(=O)c3ccccc3C2=O)cc1`, for which the inhibition in assay [1] was found to be 1.55%; in assay [2], 15.8%. The IC50 with MCF7 is 4.52 µM. Moreover, in assay [3], the inhibition entry is “inactive”.

Regarding `O=C(Nc1ccc(Cl)cn1)c1ccc(NC2=C(Cl)C(=O)c3ccccc3C2=O)cc1`, in assay [1], the inhibition result is “inactive”. Moreover, the IC50 with MCF7 amounted to 6.19 µM. Also, the results for the inhibition in assay [2] and in assay [3] were 19.4% and 8.55%, respectively.

Turning to `COc1cccc2c1C(=O)c1c(O)c3c(c(O)c1C2=O)C[C@@](O)(C(=O)CO)C[C@@H]3O[C@H]1C[C@H](N)[C@H](O)[C@H](C)O1` [DOXORUBICIN], the IC50 in the assay on MCF7 came to 0.93 µM.

Turning to `O=C(Nc1nccs1)c1ccc(NC2=C(Cl)C(=O)c3ccccc3C2=O)cc1`, in assay [1], the inhibition entry was “inactive”. Also, the IC50 with MCF7 stood at 3.84 µM. Also, the inhibition in assay [2] is 19.6%; in assay [3], 3.59%.

With `COc1cc(NS(=O)(=O)c2ccc(NC3=C(Cl)C(=O)c4ccccc4C3=O)cc2)cc(OC)c1`, the inhibition in assay [1] was determined as 22.7%; in assay [2], 20%; in assay [3], 12%. Moreover, the IC50 in the assay with MCF7 was found to be 2.2 µM.

With `O=C1C(Cl)=C(Nc2ccc(S(=O)(=O)Nc3ccccc3[N+](=O)[O-])cc2)C(=O)c2ccccc21`, the values for the inhibition in assay [1], in assay [2] and in assay [3] were 21.3%, 17.3% and 14.2%, respectively. The IC50 with MCF7 came out at 3.99 µM.

Regarding `Cc1cccnc1NC(=O)c1ccc(NC2=C(Cl)C(=O)c3ccccc3C2=O)cc1`, the inhibition result in assay [1] was “inactive”. Besides, the IC50 with MCF7 is 4.32 µM. The inhibition in assay [2] worked out at 11.4%; in assay [3], 9.52%.

Regarding `CC(C)c1ccccc1NC(=O)c1ccc(NC2=C(Cl)C(=O)c3ccccc3C2=O)cc1`, the inhibition entry in assay [1] was “inactive”. Also, the IC50 in the assay on MCF7 is 2.61 µM. Also, the inhibition came out at 17.2% in assay [2] and 9.94% in assay [3].

For `O=C1C(Cl)=C(Nc2ccc(S(=O)(=O)Nc3ccc(Br)cc3)cc2)C(=O)c2ccccc21`, the inhibition in assay [1] worked out at 23.8%; in assay [2], 22.2%; in assay [3], 10%. Also, in the assay on MCF7, the IC50 was determined as 3.37 µM.

Consider `Cc1csc(NS(=O)(=O)c2ccc(NC3=C(Cl)C(=O)c4ccccc4C3=O)cc2)n1`, for which the figures for the inhibition in assay [1], in assay [2] and in assay [3] were 21%, 24.8% and 15.4%, respectively. In the assay on MCF7, the IC50 was 4.23 µM.

Turning to `Cc1cccnc1NS(=O)(=O)c1ccc(NC2=C(Cl)C(=O)c3ccccc3C2=O)cc1`, the inhibition in assay [1] was 13%; in assay [2], 14.8%; in assay [3] it was 9.01%. Also, the IC50 in the assay on MCF7 was 1.91 µM.

As for `O=C1C(Cl)=C(Nc2ccc(S(=O)(=O)Nc3ccccc3Cl)cc2)C(=O)c2ccccc21`, the values for the inhibition in assay [1], in assay [2] and in assay [3] were 6.29%, 3.25% and 1.21%, respectively. Besides, the IC50 with MCF7 came to 2.56 µM.

With `O=C1C(Cl)=C(Nc2ccc(S(=O)(=O)Nc3cccc([N+](=O)[O-])c3)cc2)C(=O)c2ccccc21`, the inhibition in assay [1] is 19.4%; in assay [2], 23.5%; in assay [3] it was 7.44%. In addition, the IC50 with MCF7 worked out at 2.17 µM.

On to `O=C1C(Cl)=C(Nc2ccc(S(=O)(=O)Nc3cccc(Cl)c3)cc2)C(=O)c2ccccc21`, for which the inhibition in assay [1] is 24.5%; in assay [2], 28.8%; in assay [3], 14.2%. In the assay with MCF7, the IC50 worked out at 2.1 µM.

With `Cc1ccnc(NS(=O)(=O)c2ccc(NC3=C(Cl)C(=O)c4ccccc4C3=O)cc2)c1`, the inhibition amounted to 7.26% in assay [1], 11.7% in assay [2] and 3.35% in assay [3]. For the same molecule, in the assay with MCF7, the IC50 stood at 2.11 µM.

Take `Cc1ccnc(NC(=O)c2ccc(NC3=C(Cl)C(=O)c4ccccc4C3=O)cc2)c1`: the inhibition entry in assay [1] is “inactive”. Also, the IC50 in the assay on MCF7 worked out at 1.72 µM. Also, the inhibition in assay [2] is 16.6%; in assay [3], 8.37%.

For the molecule `Cc1csc(NC(=O)c2ccc(NC3=C(Cl)C(=O)c4ccccc4C3=O)cc2)n1`, the results for the inhibition in assay [1], in assay [2] and in assay [3] were 7.11%, 22.3% and 7.76%, respectively. The IC50 in the assay with MCF7 was found to be 2.44 µM.

Consider `O=C(Nc1cccc(Cl)c1)c1ccc(NC2=C(Cl)C(=O)c3ccccc3C2=O)cc1`, for which the results for the inhibition in assay [1], in assay [2] and in assay [3] were 27.6%, 21.6% and 11.7%, respectively. Moreover, the IC50 with MCF7 was 16.6 µM.

In the case of `O=C1C(Cl)=C(Nc2ccc(S(=O)(=O)Nc3ccc([N+](=O)[O-])cc3)cc2)C(=O)c2ccccc21`, the inhibition in assay [1] was 22.7%; in assay [2], 26%; in assay [3], 14.1%. For the same molecule, the IC50 in the assay on MCF7 stood at 2.84 µM.

In the case of `O=C(Nc1cccc2ccccc12)c1ccc(NC2=C(Cl)C(=O)c3ccccc3C2=O)cc1`, the results for the inhibition in assay [1], in assay [2] and in assay [3] were 4.41%, 16.9% and 16.7%, respectively. The IC50 in the assay on MCF7 came to 4.8 µM.

`O=C(Nc1ccccc1)c1ccc(NC2=C(Cl)C(=O)c3ccccc3C2=O)cc1`: the inhibition is 3.19% in assay [1], 4.03% in assay [2] and 10.7% in assay [3]. Further, the IC50 in the assay on MCF7 stood at 15.4 µM.

Take `O=C1C(Cl)=C(Nc2ccc(S(=O)(=O)N3CCOCC3)cc2)C(=O)c2ccccc21`: the inhibition came out at 2.76% in assay [1], 10.8% in assay [2] and 16.2% in assay [3]. Also, in the assay with MCF7, the IC50 came to 1.84 µM.

As for `CC(C)c1ccccc1NS(=O)(=O)c1ccc(NC2=C(Cl)C(=O)c3ccccc3C2=O)cc1`, the results for the inhibition in assay [1], in assay [2] and in assay [3] were 17.1%, 20% and 11.5%, respectively. Also, the IC50 in the assay with MCF7 is 5.38 µM.

Consider `CC(C)C[C@@H](C=O)NC(=O)[C@H](CC(C)C)NC(=O)[C@H](CC(C)C)NC(=O)OCc1ccccc1` (Cbz-Leu-Leu-Leu-aldehyde), for which the inhibition stood at 51.4% in assay [1], 38.2% in assay [2] and 18.4% in assay [3].

In the case of `Cc1cccc(NC(=O)c2ccc(NC3=C(Cl)C(=O)c4ccccc4C3=O)cc2)c1`, the inhibition in assay [1] came to 3.39%; in assay [2], 14.6%; in assay [3], 15.1%. In addition, in the assay with MCF7, the IC50 was determined as 14.4 µM.

Turning to `O=C1C(Cl)=C(Nc2ccc(S(=O)(=O)Nc3cccc4ccccc34)cc2)C(=O)c2ccccc21`, the inhibition in assay [1] amounted to 21.2%; in assay [2] it was 18.4%; in assay [3], 15.4%. Besides, the concentration for half-maximal inhibition (IC50) in the assay on MCF7 came out at 3.32 µM.

`O=C(Nc1cccnc1)c1ccc(NC2=C(Cl)C(=O)c3ccccc3C2=O)cc1`: the inhibition entry in assay [1] is “inactive”. Also, in the assay with MCF7, the IC50 was 6.04 µM. Also, the inhibition in assay [2] stood at 16.3%; in assay [3], 1.2%.

As to `O=C1C(Cl)=C(Nc2ccc(S(=O)(=O)Nc3cccnc3Cl)cc2)C(=O)c2ccccc21`, the inhibition in assay [1] amounted to 22.1%; in assay [2] it was 22.4%; in assay [3], 11.2%. Also, the IC50 in the assay on MCF7 was 4.65 µM.

As to `O=C(Nc1ccncc1)c1ccc(NC2=C(Cl)C(=O)c3ccccc3C2=O)cc1`, the inhibition is 2.43% in assay [1], 8.96% in assay [2] and 7.87% in assay [3]. Besides, in the assay with MCF7, the IC50 turned out to be 20.8 µM.

Consider `Cc1ccc(NS(=O)(=O)c2ccc(NC3=C(Cl)C(=O)c4ccccc4C3=O)cc2)nc1`, for which the inhibition in assay [1] turned out to be 11.6%; in assay [2], 10.1%. Also, the IC50 with MCF7 was 1.79 µM. Further, in assay [3], the inhibition entry is “inactive”.

For the origin of these results see ChEMBL document CHEMBL4706614, “Design, synthesis and biological evaluation of novel naphthoquinone-4-aminobenzensulfonamide/carboxamide derivatives as proteasome inhibitors” (Eur J Med Chem, 2021).
